Reference: ChEMBL document CHEMBL1177815, “Synthesis and molecular docking studies of novel 2-chloro-pyridine derivatives containing flavone moieties as potential antitumor agents” (Bioorg Med Chem Lett, 2010)
Converted amounts (≈) assume the structure as drawn. The source made the active and inactive calls. The rule behind the calls is not given here.

What was measured:
[1] = target: DNA polymerase I, thermostable (Thermus aquaticus) (UniProt P19821); experiment: Inhibition of Thermus aquaticus taq polymerase at 0 to 60 uM
SGC-7901 = experiment: Cytotoxicity against human SGC7901 after 48 hrs by MTT assay; format: functional, cell-based
Summary of the method: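 SGC-7901 cells were diluted to 3 × 10⁴ cells/mL and seeded at 100 µL per well, then held 24 h at 37 °C in 5% CO₂ before treatment. Samples at pre-set concentrations went into six wells each, with 5-fluorouracil as positive control and DMSO as negative control. Read-out was absorbance at 570 nm. Data are the mean ± SD of three experiments in triplicate. IC50 is the concentration at which 50% of cells survive.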

[2] = target: T1, Telomerase reverse transcriptase (Homo sapiens, UniProt O14746); experiment: Inhibition of human telomerase in human SGC7901 cells at 0 to 60 uM by TRAP assay; format: cell-based; conditions: SGC-7901
Summary of the method: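 Telomerase inhibition was measured by a modified TRAP assay using SGC-7901 cell extract. Compounds were tested across the stated concentration range. IC50 is the concentration giving 50% telomerase inhibition. Ethidium bromide served as reference control.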

[3] = target: DNA polymerase I, thermostable (Thermus aquaticus, UniProt P19821); experiment: Inhibition of Thermus aquaticus taq polymerase
[4] = target: T1, Telomerase reverse transcriptase; experiment: Inhibition of human telomerase in human SGC7901 cells by TRAP assay
[5] = Selectivity index, ratio of IC50 for taq polymerase to IC50 for human telomerase
Summary of the method: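 Selectivity index is the ratio of the concentration giving 50% Taq polymerase inhibition to the concentration giving 50% telomerase inhibition (modified TRAP, SGC-7901 cell extract).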

[6] = Homo sapiens, SGC-7901, 48 h, read-out: IC50

Sequence of DNA polymerase I, thermostable (P19821 whole entry): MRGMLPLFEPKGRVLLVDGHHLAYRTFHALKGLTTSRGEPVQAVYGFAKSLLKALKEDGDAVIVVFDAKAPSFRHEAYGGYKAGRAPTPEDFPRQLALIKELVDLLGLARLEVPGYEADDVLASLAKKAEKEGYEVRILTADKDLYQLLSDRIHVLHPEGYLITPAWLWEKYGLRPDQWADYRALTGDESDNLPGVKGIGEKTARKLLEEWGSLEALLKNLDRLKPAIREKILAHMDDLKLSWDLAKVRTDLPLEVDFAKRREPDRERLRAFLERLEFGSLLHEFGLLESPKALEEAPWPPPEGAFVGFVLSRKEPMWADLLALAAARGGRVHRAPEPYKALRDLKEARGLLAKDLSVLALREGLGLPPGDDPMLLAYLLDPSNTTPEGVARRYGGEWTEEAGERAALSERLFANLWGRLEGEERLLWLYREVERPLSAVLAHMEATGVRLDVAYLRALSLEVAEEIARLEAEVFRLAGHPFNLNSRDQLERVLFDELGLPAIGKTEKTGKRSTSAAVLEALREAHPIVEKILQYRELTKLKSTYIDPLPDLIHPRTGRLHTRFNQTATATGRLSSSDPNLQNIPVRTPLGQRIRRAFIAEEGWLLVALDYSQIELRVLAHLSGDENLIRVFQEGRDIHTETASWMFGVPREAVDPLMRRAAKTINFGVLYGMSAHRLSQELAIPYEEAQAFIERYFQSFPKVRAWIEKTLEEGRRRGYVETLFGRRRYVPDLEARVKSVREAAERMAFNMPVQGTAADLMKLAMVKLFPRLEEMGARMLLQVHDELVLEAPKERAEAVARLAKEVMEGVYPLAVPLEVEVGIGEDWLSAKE
T1 sequence (O14746 whole entry): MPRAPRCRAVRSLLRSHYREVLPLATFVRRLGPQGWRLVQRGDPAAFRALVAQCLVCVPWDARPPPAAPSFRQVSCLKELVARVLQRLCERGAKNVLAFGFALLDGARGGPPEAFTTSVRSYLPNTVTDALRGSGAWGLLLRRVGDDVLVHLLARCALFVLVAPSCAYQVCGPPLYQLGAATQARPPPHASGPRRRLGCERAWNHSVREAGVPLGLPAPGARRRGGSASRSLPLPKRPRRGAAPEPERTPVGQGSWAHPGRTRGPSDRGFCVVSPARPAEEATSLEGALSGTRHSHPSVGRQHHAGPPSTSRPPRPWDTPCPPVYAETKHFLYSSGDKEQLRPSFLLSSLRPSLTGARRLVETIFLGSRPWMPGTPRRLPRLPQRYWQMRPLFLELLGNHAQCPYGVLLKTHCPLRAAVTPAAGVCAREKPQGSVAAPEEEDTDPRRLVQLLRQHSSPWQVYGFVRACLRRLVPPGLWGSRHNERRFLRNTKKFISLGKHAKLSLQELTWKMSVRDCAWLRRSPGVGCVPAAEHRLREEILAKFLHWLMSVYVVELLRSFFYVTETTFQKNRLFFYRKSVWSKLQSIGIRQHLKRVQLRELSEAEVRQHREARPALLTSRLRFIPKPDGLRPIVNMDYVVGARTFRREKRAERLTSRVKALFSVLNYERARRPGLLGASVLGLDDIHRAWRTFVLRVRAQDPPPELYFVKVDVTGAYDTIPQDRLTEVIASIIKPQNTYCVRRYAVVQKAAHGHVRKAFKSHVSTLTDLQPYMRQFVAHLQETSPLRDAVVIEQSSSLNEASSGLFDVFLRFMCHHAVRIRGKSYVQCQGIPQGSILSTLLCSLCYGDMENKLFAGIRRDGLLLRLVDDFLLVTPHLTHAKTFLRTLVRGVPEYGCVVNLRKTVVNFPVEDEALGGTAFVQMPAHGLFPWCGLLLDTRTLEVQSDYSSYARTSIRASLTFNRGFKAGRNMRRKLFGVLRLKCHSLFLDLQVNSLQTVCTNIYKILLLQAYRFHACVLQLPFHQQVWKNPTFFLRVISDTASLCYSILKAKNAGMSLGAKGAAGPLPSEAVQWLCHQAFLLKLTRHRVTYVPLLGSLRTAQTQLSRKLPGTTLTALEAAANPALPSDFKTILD
Sequence of DNA polymerase I, thermostable (Thermus aquaticus) (P19821 whole entry): as the sequence (P19821 whole entry) above

Structure (SMILES) | inhibition [1] | IC50 (SGC-7901; sgc-7901) | inhibition [2] | IC50 [3] [µM] | IC50 [4] [µM] | Ratio IC50 [5] | IC50 (SGC-7901; [6]) [µg/mL]
COc1ccc(-c2oc3ccccc3c(=O)c2OCc2ccc(Cl)nc2)cc1 | inactive | Not Active | inactive |  |  |  | 
O=c1cc(-c2ccccc2)oc2cc(OCc3ccc(Cl)nc3)cc(O)c12 |  | Not Active |  | 27.5 | 20.9 | 1.3 | 
CC(=O)N1N=C(C)CC1c1ccccc1OCc1ccc(Cl)nc1 (stereo unspecified) |  | Not Active | inactive | 53.2 |  |  | 
COc1ccc(-c2cc(=O)c3ccc(OCc4ccc(Cl)nc4)cc3o2)cc1 |  |  |  | 6.4 | 3.1 | 2.1 | 35.2 (≈ 89.3 µM)
COc1ccc(-c2coc3cc(OCc4ccc(Cl)nc4)ccc3c2=O)cc1 |  |  |  | 7.5 | 2.5 | 3 | 31.9 (≈ 81.1 µM)
O=c1cc(-c2ccc(OCc3ccc(Cl)nc3)cc2)oc2cc(OCc3ccc(Cl)nc3)ccc12 |  |  |  | 5 | 3 | 1.6 | 18.4 (≈ 36.5 µM)
O=c1[nH]cc(F)c(=O)[nH]1 [FLUOROURACIL] |  |  |  |  |  |  | 7.38 (≈ 56.7 µM)
O=c1cc(-c2ccc(OCc3ccc(Cl)nc3)cc2)oc2cc(O)cc(O)c12 |  |  |  | 6.8 | 3.5 | 1.9 | 25.9 (≈ 65.5 µM)
O=c1cc(-c2ccc(OCc3ccc(Cl)nc3)cc2)oc2cc(OCc3ccc(Cl)nc3)cc(O)c12 |  |  |  | 2 | 0.8 | 2.5 | 22.3 (≈ 42.7 µM)
O=c1c(OCc2ccc(Cl)nc2)c(-c2ccccc2)oc2ccccc12 | inactive | Not Active | inactive |  |  |  | 
CC(=O)N1N=C(C)CC1c1ccc(OCc2ccc(Cl)nc2)cc1 (stereo unspecified) |  | Not Active |  |  | 46.7 |  | 
